# Reference: ChEMBL document CHEMBL4130351, “Novel pyrazolopyrimidines: Synthesis, in vitro cytotoxic activity and mechanistic investigation” (Eur J Med Chem, 2017)
# Tests used:
# MCF7 [1] = test: Cytotoxicity against human MCF7 cells assessed as reduction in cell viability after 72 hrs by MTT assay; format: functional, cell-based; conditions: MCF7, 72 h
# In short: (§1)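 MCF-7 and HepG2 cells in exponential growth were trypsinized and seeded at 1000–2000 cells/well, then incubated 24 h at 37 °C. Compound exposure was 72 h at 0.1, 10, 100 and 1000 μM. Cells took up 5% MTT for 2 h, and formazan was dissolved in acidified isopropanol for 30 min at room temperature. A570 was read, viability expressed as % of control, and IC50 obtained by curve fitting.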
# HepG2 [2] = test: Cytotoxicity against human HepG2 cells assessed as reduction in cell viability after 72 hrs by MTT assay; format: functional, cell-based; conditions: HepG2, 72 h; in short: as §1
# HepG2 [3] = test: Induction of apoptosis in human HepG2 cells at 0.4 uM after 24 hrs by Annexin V/propidium iodide double staining-based flow cytometry (reference value: 0.84%); format: functional
# In short: (§2)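 MCF-7 exposed at 1.4 μM or HepG2 at 0.4 μM for 24 or 48 h. Cells were collected in PBS, fixed in ice-cold 70% ethanol, washed, then resuspended in PI staining solution containing 0.1 mg/mL RNase plus PE-Annexin V. Staining was 10 min in the dark at 37 °C, followed by FACSCalibur flow cytometry.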
# HepG2 [4] = test: Induction of apoptosis in human HepG2 cells at 0.4 uM after 48 hrs by Annexin V/propidium iodide double staining-based flow cytometry (reference value: 0.84%); format: functional; in short: as §2
# HepG2 [5] = test: Cell cycle arrest in human HepG2 cells assessed as accumulation at G0/G1 phase at 0.4 uM after 24 hrs by propidium iodide staining-based flow cytometry (reference value: 73.11%); format: functional
# HepG2 [6] = test: Cell cycle arrest in human HepG2 cells assessed as accumulation at G0/G1 phase at 0.4 uM after 48 hrs by propidium iodide staining-based flow cytometry (reference value: 73.11%); format: functional
# HepG2 [7] = test: Cell cycle arrest in human HepG2 cells assessed as accumulation at S phase at 0.4 uM after 24 hrs by propidium iodide staining-based flow cytometry (reference value: 21.69%); format: functional
# HepG2 [8] = test: Cell cycle arrest in human HepG2 cells assessed as accumulation at S phase at 0.4 uM after 48 hrs by propidium iodide staining-based flow cytometry (reference value: 21.69%); format: functional
# HepG2 [9] = test: Cell cycle arrest in human HepG2 cells assessed as accumulation at G2/M phase at 0.4 uM after 24 hrs by propidium iodide staining-based flow cytometry (reference value: 4.36%); format: functional
# HepG2 [10] = test: Cell cycle arrest in human HepG2 cells assessed as accumulation at G2/M phase at 0.4 uM after 48 hrs by propidium iodide staining-based flow cytometry (reference value: 4.36%); format: functional
# HepG2 [11] = test: Induction of apoptosis in human HepG2 cells assessed as viable cells at 0.4 uM after 24 hrs by Annexin V/propidium iodide double staining-based flow cytometry (reference value: 99.16 %); format: functional; conditions: HepG2, 24 h, read-out: Activity; in short: as §2
# HepG2 [12] = test: Induction of apoptosis in human HepG2 cells assessed as early apoptotic cells at 0.4 uM after 24 hrs by Annexin V/propidium iodide double staining-based flow cytometry (reference value: 0.61 %); format: functional; in short: as §2
# HepG2 [13] = test: Induction of apoptosis in human HepG2 cells assessed as late apoptotic cells at 0.4 uM after 24 hrs by Annexin V/propidium iodide double staining-based flow cytometry (reference value: 0.14 %); format: functional; in short: as §2
# HepG2 [14] = test: Induction of apoptosis in human HepG2 cells assessed as necrotic cells at 0.4 uM after 24 hrs by Annexin V/propidium iodide double staining-based flow cytometry (reference value: 0.09 %); format: functional; in short: as §2
# HepG2 [15] = test: Induction of apoptosis in human HepG2 cells assessed as viable cells at 0.4 uM after 48 hrs by Annexin V/propidium iodide double staining-based flow cytometry (reference value: 99.16 %); format: functional; conditions: HepG2, 48 h, read-out: Activity; in short: as §2
# HepG2 [16] = test: Induction of apoptosis in human HepG2 cells assessed as early apoptotic cells at 0.4 uM after 48 hrs by Annexin V/propidium iodide double staining-based flow cytometry (reference value: 0.61 %); format: functional; in short: as §2
# HepG2 [17] = test: Induction of apoptosis in human HepG2 cells assessed as late apoptotic cells at 0.4 uM after 48 hrs by Annexin V/propidium iodide double staining-based flow cytometry (reference value: 0.14 %); format: functional; in short: as §2
# HepG2 [18] = test: Induction of apoptosis in human HepG2 cells assessed as necrotic cells at 0.4 uM after 48 hrs by Annexin V/propidium iodide double staining-based flow cytometry (reference value: 0.09 %); format: functional; in short: as §2
# HepG2 [19] = test: Induction of apoptosis in human HepG2 cells assessed as caspase-3 activation at 0.4 uM after 10 mins by ELISA relative to control; format: functional
# In short: (§3)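 MCF-7 treated at 1.4 μM or HepG2 at 0.4 μM. Cells were trypsinized, rinsed in PBS, pelleted (105–106 cells) and resuspended in 1 mL PBS. Lysis was by three freeze/thaw cycles, followed by a 1500×g spin for 10 min at 2–8 °C. Active caspase-3 (cleaved at Asp175/Ser176) in the lysate was quantified by sandwich ELISA with an anti-rabbit HRP step, read at 450 nm, in pg/mL against control.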
# [20] = biological target: Cyclin-dependent kinase 2 (Homo sapiens) (UniProt P24941); test: Inhibition of CDK2 (unknown origin) at 0.004 uM by CDKN2A antibody-based spectrophotometry
# [21] = biological target: Cyclin-dependent kinase 2 (Homo sapiens) (UniProt P24941); test: Inhibition of CDK2 (unknown origin) at 0.02 uM by CDKN2A antibody-based spectrophotometry
# [22] = biological target: Cyclin-dependent kinase 2 (Homo sapiens) (UniProt P24941); test: Inhibition of CDK2 (unknown origin) at 0.1 uM by CDKN2A antibody-based spectrophotometry
# In short: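 Sandwich enzyme immunoassay using a plate pre-coated with CDKN2A-specific antibody. Detection used a biotinylated anti-CDKN2A antibody, then avidin-HRP and substrate; the reaction was stopped and read at 450 nm. Compound levels tested were 0.004, 0.02, 0.1, 0.4 and 0.5 ug/mL, reported as % inhibition. IC50 was derived by Boltzmann sigmoidal nonlinear regression.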
# [23] = biological target: Cyclin-dependent kinase 2 (Homo sapiens) (UniProt P24941); test: Inhibition of CDK2 (unknown origin) at 0.4 uM by CDKN2A antibody-based spectrophotometry
# [24] = biological target: Cyclin-dependent kinase 2 (Homo sapiens) (UniProt P24941); test: Inhibition of CDK2 (unknown origin) at 0.5 uM by CDKN2A antibody-based spectrophotometry
# [25] = biological target: Cyclin-dependent kinase inhibitor 1 (Homo sapiens) (UniProt P38936); test: Activation of human P21cip1 at 0.40 uM using TMB as substrate by ELISA (reference value: 0%)
# Cyclin-dependent kinase inhibitor 1 (Homo sapiens), sequence (P38936 whole entry): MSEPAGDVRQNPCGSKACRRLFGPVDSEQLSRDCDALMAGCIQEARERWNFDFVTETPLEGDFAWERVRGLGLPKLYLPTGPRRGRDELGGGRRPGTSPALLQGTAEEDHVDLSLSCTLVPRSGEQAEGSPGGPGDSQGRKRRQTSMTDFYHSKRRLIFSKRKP
# In short: (§4)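 Sandwich ELISAs on treated cells for p21Cip1 and p27Kip1: antibody-coated wells, detecting antibody, then HRP conjugate, with incubation and washing between steps. TMB substrate, reaction stopped, absorbance read at 450 nm. Output is residual concentration in pg/mL, expressed as % activation over untreated control.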
# [26] = biological target: Cyclin-dependent kinase inhibitor 1B (Homo sapiens) (UniProt P46527); test: Activation of human P27kip1 at 0.40 uM using TMB as substrate by ELISA (reference value: 0%); in short: as §4
# Cyclin-dependent kinase inhibitor 1B (Homo sapiens), sequence (P46527 whole entry): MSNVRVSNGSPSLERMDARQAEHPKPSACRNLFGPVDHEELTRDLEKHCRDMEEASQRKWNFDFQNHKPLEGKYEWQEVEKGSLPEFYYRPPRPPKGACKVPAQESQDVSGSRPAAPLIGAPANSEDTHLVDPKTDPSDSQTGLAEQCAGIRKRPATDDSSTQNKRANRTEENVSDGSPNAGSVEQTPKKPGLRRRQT
# MCF7 [27] = test: Induction of apoptosis in human MCF7 cells at 1.4 uM after 24 hrs by Annexin V/propidium iodide double staining-based flow cytometry (reference value: 0.62%); format: functional; in short: as §2
# MCF7 [28] = test: Induction of apoptosis in human MCF7 cells at 1.4 uM after 48 hrs by Annexin V/propidium iodide double staining-based flow cytometry (reference value: 0.62%); format: functional; in short: as §2
# MCF7 [29] = test: Cell cycle arrest in human MCF7 cells assessed as accumulation at G0/G1 phase at 1.4 uM after 24 hrs by propidium iodide staining-based flow cytometry (reference value: 71.70%); format: functional
# MCF7 [30] = test: Cell cycle arrest in human MCF7 cells assessed as accumulation at G0/G1 phase at 1.4 uM after 48 hrs by propidium iodide staining-based flow cytometry (reference value: 71.70%); format: functional
# MCF7 [31] = test: Cell cycle arrest in human MCF7 cells assessed as accumulation at S phase at 1.4 uM after 24 hrs by propidium iodide staining-based flow cytometry (reference value: 22.45%); format: functional
# MCF7 [32] = test: Cell cycle arrest in human MCF7 cells assessed as accumulation at S phase at 1.4 uM after 48 hrs by propidium iodide staining-based flow cytometry (reference value: 22.45%); format: functional
# MCF7 [33] = test: Cell cycle arrest in human MCF7 cells assessed as accumulation at G2/M phase at 1.4 uM after 24 hrs by propidium iodide staining-based flow cytometry (reference value: 5.23%); format: functional
# MCF7 [34] = test: Cell cycle arrest in human MCF7 cells assessed as accumulation at G2/M phase at 1.4 uM after 48 hrs by propidium iodide staining-based flow cytometry (reference value: 5.23%); format: functional
# MCF7 [35] = test: Induction of apoptosis in human MCF7 cells assessed as viable cells at 1.4 uM after 24 hrs by Annexin V/propidium iodide double staining-based flow cytometry (reference value: 99.38 %); format: functional; conditions: MCF7, 24 h, read-out: Activity; in short: as §2
# MCF7 [36] = test: Induction of apoptosis in human MCF7 cells assessed as early apoptotic cells at 1.4 uM after 24 hrs by Annexin V/propidium iodide double staining-based flow cytometry (reference value: 0.39 %); format: functional; in short: as §2
# MCF7 [37] = test: Induction of apoptosis in human MCF7 cells assessed as late apoptotic cells at 1.4 uM after 24 hrs by Annexin V/propidium iodide double staining-based flow cytometry (reference value: 0.18 %); format: functional; in short: as §2
# MCF7 [38] = test: Induction of apoptosis in human MCF7 cells assessed as necrotic cells at 1.4 uM after 24 hrs by Annexin V/propidium iodide double staining-based flow cytometry (reference value: 0.05 %); format: functional; in short: as §2
# MCF7 [39] = test: Induction of apoptosis in human MCF7 cells assessed as viable cells at 1.4 uM after 48 hrs by Annexin V/propidium iodide double staining-based flow cytometry (reference value: 99.38 %); format: functional; conditions: MCF7, 48 h, read-out: Activity; in short: as §2
# MCF7 [40] = test: Induction of apoptosis in human MCF7 cells assessed as early apoptotic cells at 1.4 uM after 48 hrs by Annexin V/propidium iodide double staining-based flow cytometry (reference value: 0.39 %); format: functional; in short: as §2
# MCF7 [41] = test: Induction of apoptosis in human MCF7 cells assessed as late apoptotic cells at 1.4 uM after 48 hrs by Annexin V/propidium iodide double staining-based flow cytometry (reference value: 0.18 %); format: functional; in short: as §2
# MCF7 [42] = test: Induction of apoptosis in human MCF7 cells assessed as necrotic cells at 1.4 uM after 48 hrs by Annexin V/propidium iodide double staining-based flow cytometry (reference value: 0.05 %); format: functional; in short: as §2
# MCF7 [43] = test: Induction of apoptosis in human MCF7 cells assessed as caspase-3 activation at 1.4 uM after 10 mins by ELISA relative to control; format: functional; in short: as §3
structure (smiles),measurement,setting,value
N#Cc1cnn(-c2ccc(S(N)(=O)=O)cc2)c1N,IC50,MCF7 [1],> 100 µM
same,IC50,HepG2 [2],> 100 µM
N=c1[nH]c(=O)[nH]c2c1cnn2-c1ccc(S(N)(=O)=O)cc1,IC50,MCF7 [1],> 100 µM
same,IC50,HepG2 [2],0.4 µM
same,Activity,HepG2 [3],13.92%
same,Activity,HepG2 [4],16.71%
same,Activity,HepG2 [5],36.55%
same,Activity,HepG2 [6],9.62%
same,Activity,HepG2 [7],25.66%
same,Activity,HepG2 [8],24.67%
same,Activity,HepG2 [9],23.78%
same,Activity,HepG2 [10],48.91%
same,viability at 0.4 µM,HepG2 [11],86.3%
same,Activity,HepG2 [12],7.64%
same,Activity,HepG2 [13],4.79%
same,Activity,HepG2 [14],1.29%
same,viability at 0.4 µM,HepG2 [15],83.3%
same,Activity,HepG2 [16],9.76%
same,Activity,HepG2 [17],5.92%
same,Activity,HepG2 [18],1.03%
same,fold change (FC),HepG2 [19],36
same,inhibition,[20],12.6%
same,inhibition,[21],39%
same,inhibition,[22],53.1%
same,inhibition,[23],68.8%
same,inhibition,[24],81.8%
same,Activity,[25],10.1%
same,Activity,[26],8.5%
NS(=O)(=O)c1ccc(-n2ncc3c(=O)[nH]c(-c4ccc(Cl)cc4)nc32)cc1,IC50,MCF7 [1],2.5 µM
same,IC50,HepG2 [2],23.9 µM
COc1ccc(-c2nc3c(cnn3-c3ccc(S(N)(=O)=O)cc3)c(=O)[nH]2)cc1,IC50,MCF7 [1],1.4 µM
same,IC50,HepG2 [2],> 100 µM
same,Activity,MCF7 [27],7.38%
same,Activity,MCF7 [28],11.61%
same,Activity,MCF7 [29],64.7%
same,Activity,MCF7 [30],72.3%
same,Activity,MCF7 [31],27.92%
same,Activity,MCF7 [32],16.09%
same,Activity,MCF7 [33],0%
same,Activity,MCF7 [34],0%
same,viability at 1.4 µM,MCF7 [35],72.6%
same,Activity,MCF7 [36],4.39%
same,Activity,MCF7 [37],2.58%
same,Activity,MCF7 [38],0.41%
same,viability at 1.4 µM,MCF7 [39],88.4%
same,Activity,MCF7 [40],6.49%
same,Activity,MCF7 [41],3.64%
same,Activity,MCF7 [42],1.48%
same,fold change (FC),MCF7 [43],32
NS(=O)(=O)c1ccc(-n2ncc3c(=O)[nH]c(-c4ccc(Br)cc4)nc32)cc1,IC50,MCF7 [1],14.5 µM
same,IC50,HepG2 [2],42.6 µM
COc1ccc(-c2nc3c(cnn3-c3ccc(S(N)(=O)=O)cc3)c(=O)[nH]2)cc1OC,IC50,MCF7 [1],> 100 µM
same,IC50,HepG2 [2],> 100 µM
